Active and inactive are the calls of the source. No cut-off for these calls is given here.
Experiments:
[1] = target: T1, Voltage-dependent T-type calcium channel subunit alpha-1G (Homo sapiens, UniProt O43497); assay: Inhibition of T-type alpha1G channel (unknown origin) expressed in HEK293 cells at 10 uM by fluorescence-based HTS assay; assay type: cell-based
Outline: (§1)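 FDSS6000 fluorescence-based HTS assay in HEK293 cells expressing Cav3.1 (α1G) or Cav3.2 (α1H), read as % inhibition.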

[2] = target: T2, Voltage-dependent T-type calcium channel subunit alpha-1H (Homo sapiens, UniProt O95180); assay: Inhibition of T-type alpha1H channel (unknown origin) expressed in HEK293 cells at 10 uM by fluorescence-based HTS assay; assay type: cell-based; outline: as §1
[3] = target: T1, Voltage-dependent T-type calcium channel subunit alpha-1G; assay: Inhibition of T-type alpha1G channel (unknown origin) by whole cell patch clamp method
Outline: (§2)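 Whole-cell patch clamp recording. T-type α1G and α1H IC50 values (±SD) were taken from dose-response curves.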

[4] = target: T2, Voltage-dependent T-type calcium channel subunit alpha-1H; assay: Inhibition of T-type alpha1H channel (unknown origin) by whole cell patch clamp method; outline: as §2
[5] = target: Voltage-dependent N-type calcium channel subunit alpha-1B (Homo sapiens) (UniProt Q00975); assay: Inhibition of N-type calcium channel (unknown origin) at 10 uM by whole cell patch clamp method
[6] = target: Voltage-gated inwardly rectifying potassium channel KCNH2 (Homo sapiens, UniProt Q12809); assay: Inhibition of human ERG expressed in CHO-K1 cells by whole cell patch clamp method; assay type: cell-based
CYP2D6 = CYP2D6 (Homo sapiens, UniProt P10635); assay: Inhibition of human CYP2D6 expressed in baculosomes assessed as remaining activity using fluorogenic substrate after 15 mins in presence of NADPH by fluorescence assay; assay type: ADME; design: concentration or dose not given beside the values; conditions: recombinant human CYP2D6 in baculosomes, probe fluorogenic substrate, read-out: Activity
Outline: (§3)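 Vivid CYP450 fluorescence assay for CYP2D6, 2C9, 2C19 and 3A4. Compound was preincubated with baculosome Master Pre-Mix and regeneration system for 15 min at 37 °C. The reaction was started with Vivid substrate plus NADPH and read on a fluorescence plate reader. Values are % remaining activity, in triplicate.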

CYP2C9 = CYP2C9 (Homo sapiens, UniProt P11712); assay: Inhibition of human CYP2C9 expressed in baculosomes assessed as remaining activity using fluorogenic substrate after 15 mins in presence of NADPH by fluorescence assay; assay type: ADME; design: concentration or dose not given beside the values; conditions: recombinant human CYP2C9 in baculosomes, probe fluorogenic substrate, read-out: Activity; outline: as §3
CYP2C19 = CYP2C19 (Homo sapiens, UniProt P33261); assay: Inhibition of human CYP2C19 expressed in baculosomes assessed as remaining activity using fluorogenic substrate after 15 mins in presence of NADPH by fluorescence assay; assay type: ADME; design: concentration or dose not given beside the values; conditions: recombinant human CYP2C19 in baculosomes, probe fluorogenic substrate, read-out: Activity; outline: as §3
CYP3A4 = CYP3A4 (Homo sapiens, UniProt P08684); assay: Inhibition of human CYP3A4 expressed in baculosomes assessed as remaining activity using fluorogenic substrate after 15 mins in presence of NADPH by fluorescence assay; assay type: ADME; design: concentration or dose not given beside the values; conditions: recombinant human CYP3A4 in baculosomes, probe fluorogenic substrate, read-out: Activity; outline: as §3
[7] = Metabolic stability in human liver microsomes assessed as parent compound remaining after 30 mins in presence of NADPH by LC-MS/MS analysis; assay type: ADME, Microsome; conditions: read-out: Stability
Outline: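 Pooled human liver microsomes were incubated at 37 °C with compound in potassium phosphate buffer and 1.2 mM NADPH for 30 min. The reaction was stopped with cold acetonitrile containing internal standard, centrifuged, and the supernatant analysed by LC-MS/MS.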

Rattus norvegicus [8] = assay: Antiallodynic activity in rat model of spinal nerve ligation-induced neuropathic pain assessed as […] for paw withdrawal at 100 mg/kg, po administered on day 14 after ligation surgery and measured 3 to 5 hrs post dose by Von Frey filaments based method; assay type: functional, organism-based
Outline: (§4)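 Spinal nerve ligation rats were dosed orally at 100 mg/kg 14 days after surgery, with gabapentin 100 mg/kg as reference (n = 5 test, n = 4 gabapentin). Mechanical and cold allodynia were tested 1, 3 and 5 h post dose. Significance versus pre-dose value by paired t-test.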

Rattus norvegicus [9] = assay: Antiallodynic activity in rat model of spinal nerve ligation-induced neuropathic pain assessed as reduction in cold allodynia by measuring paw withdrawal in response to acetone application at 100 mg/kg, po administered on day 14 after ligation surgery measured 1 to 5 hrs post dose relative to gabapentin; assay type: functional; outline: as §4
[10] = AUC (0 to infinity) in rat at 10 mg/kg, iv; assay type: ADME, organism-based; design: dose 10 mg/kg, time infinity, route intravenous; conditions: in vivo
[11] = AUClast in rat at 10 mg/kg, iv; assay type: ADME, organism-based; design: dose 10 mg/kg, time 0 - last, route intravenous; conditions: in vivo
[12] = Clearance in rat at 10 mg/kg, iv; assay type: ADME, organism-based; conditions: in vivo
[13] = Mean residence time in rat at 10 mg/kg, iv; assay type: ADME, organism-based; conditions: in vivo
[14] = Ratio of drug level in rat brain to plasma at 10 mg/kg, iv at 2 hrs; assay type: ADME, organism-based; conditions: brain and plasma, read-out: BPR
[15] = Oral bioavailability in rat at 10 mg/kg; assay type: ADME, organism-based; conditions: in vivo
[16] = AUC (0 to infinity) in rat at 10 mg/kg, po; assay type: ADME, organism-based; design: dose 10 mg/kg, route oral, time infinity; conditions: in vivo
[17] = AUClast in rat at 10 mg/kg, po; assay type: ADME, organism-based; design: dose 10 mg/kg, route oral, time 0 - last; conditions: in vivo
[18] = Cmax in rat at 10 mg/kg, po; assay type: ADME, organism-based; design: dose 10 mg/kg, route oral; conditions: in vivo
[19] = Tmax in rat at 10 mg/kg, po; assay type: ADME, organism-based; conditions: in vivo
[20] = Ratio of drug level in rat brain to plasma at 10 mg/kg, po at 2 hrs; assay type: ADME, organism-based; conditions: brain and plasma, read-out: BPR
[21] = target: T2, Voltage-dependent T-type calcium channel subunit alpha-1H; assay: Inhibition of T-type alpha1H channel (unknown origin) expressed in HEK293 cells after 3 mins by patch clamp assay; assay type: cell-based

Voltage-gated inwardly rectifying potassium channel KCNH2, sequence (Q12809 whole entry): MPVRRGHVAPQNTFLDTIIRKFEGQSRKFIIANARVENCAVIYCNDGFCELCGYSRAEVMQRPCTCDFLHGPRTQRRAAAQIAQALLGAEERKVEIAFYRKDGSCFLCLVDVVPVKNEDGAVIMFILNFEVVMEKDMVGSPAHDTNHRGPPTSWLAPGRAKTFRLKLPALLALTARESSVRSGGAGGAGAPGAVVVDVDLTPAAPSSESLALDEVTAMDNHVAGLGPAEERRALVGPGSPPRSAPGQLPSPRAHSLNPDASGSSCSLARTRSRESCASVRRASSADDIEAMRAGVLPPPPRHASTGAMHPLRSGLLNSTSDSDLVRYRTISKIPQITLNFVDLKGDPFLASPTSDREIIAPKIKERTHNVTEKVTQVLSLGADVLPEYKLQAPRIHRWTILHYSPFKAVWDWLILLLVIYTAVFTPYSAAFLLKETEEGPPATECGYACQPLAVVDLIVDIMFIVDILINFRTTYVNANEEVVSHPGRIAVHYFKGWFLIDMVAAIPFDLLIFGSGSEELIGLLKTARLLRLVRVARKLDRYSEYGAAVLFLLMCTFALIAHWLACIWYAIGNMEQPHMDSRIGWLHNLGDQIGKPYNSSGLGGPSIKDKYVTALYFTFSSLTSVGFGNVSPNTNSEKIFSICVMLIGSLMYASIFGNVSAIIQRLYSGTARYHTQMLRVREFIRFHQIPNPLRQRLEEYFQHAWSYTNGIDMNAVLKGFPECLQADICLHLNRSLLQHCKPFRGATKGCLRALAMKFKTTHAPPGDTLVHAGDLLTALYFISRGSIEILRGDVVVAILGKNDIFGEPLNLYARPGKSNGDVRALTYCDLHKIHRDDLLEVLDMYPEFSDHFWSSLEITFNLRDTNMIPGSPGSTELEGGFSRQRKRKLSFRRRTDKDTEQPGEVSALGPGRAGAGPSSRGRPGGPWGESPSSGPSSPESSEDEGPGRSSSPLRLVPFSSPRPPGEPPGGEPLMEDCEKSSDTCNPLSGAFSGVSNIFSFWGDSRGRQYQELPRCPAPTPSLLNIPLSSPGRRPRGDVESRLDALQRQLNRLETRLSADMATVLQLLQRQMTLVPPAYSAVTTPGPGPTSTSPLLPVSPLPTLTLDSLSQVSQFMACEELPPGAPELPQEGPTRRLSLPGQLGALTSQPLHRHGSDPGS
CYP2D6, sequence (P10635 whole entry): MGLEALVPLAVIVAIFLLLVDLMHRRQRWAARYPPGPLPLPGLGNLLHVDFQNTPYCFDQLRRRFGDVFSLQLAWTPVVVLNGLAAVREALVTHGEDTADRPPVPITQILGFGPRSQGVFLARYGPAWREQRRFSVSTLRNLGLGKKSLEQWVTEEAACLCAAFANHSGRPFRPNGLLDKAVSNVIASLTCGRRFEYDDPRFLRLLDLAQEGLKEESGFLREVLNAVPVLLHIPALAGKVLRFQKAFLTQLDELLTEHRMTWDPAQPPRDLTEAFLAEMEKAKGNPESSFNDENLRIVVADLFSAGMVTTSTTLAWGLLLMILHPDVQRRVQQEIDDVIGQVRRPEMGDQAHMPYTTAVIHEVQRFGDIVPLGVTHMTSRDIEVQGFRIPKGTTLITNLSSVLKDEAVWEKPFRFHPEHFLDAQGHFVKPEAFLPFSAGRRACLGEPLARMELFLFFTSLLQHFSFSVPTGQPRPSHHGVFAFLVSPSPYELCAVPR
T2 sequence (O95180 whole entry): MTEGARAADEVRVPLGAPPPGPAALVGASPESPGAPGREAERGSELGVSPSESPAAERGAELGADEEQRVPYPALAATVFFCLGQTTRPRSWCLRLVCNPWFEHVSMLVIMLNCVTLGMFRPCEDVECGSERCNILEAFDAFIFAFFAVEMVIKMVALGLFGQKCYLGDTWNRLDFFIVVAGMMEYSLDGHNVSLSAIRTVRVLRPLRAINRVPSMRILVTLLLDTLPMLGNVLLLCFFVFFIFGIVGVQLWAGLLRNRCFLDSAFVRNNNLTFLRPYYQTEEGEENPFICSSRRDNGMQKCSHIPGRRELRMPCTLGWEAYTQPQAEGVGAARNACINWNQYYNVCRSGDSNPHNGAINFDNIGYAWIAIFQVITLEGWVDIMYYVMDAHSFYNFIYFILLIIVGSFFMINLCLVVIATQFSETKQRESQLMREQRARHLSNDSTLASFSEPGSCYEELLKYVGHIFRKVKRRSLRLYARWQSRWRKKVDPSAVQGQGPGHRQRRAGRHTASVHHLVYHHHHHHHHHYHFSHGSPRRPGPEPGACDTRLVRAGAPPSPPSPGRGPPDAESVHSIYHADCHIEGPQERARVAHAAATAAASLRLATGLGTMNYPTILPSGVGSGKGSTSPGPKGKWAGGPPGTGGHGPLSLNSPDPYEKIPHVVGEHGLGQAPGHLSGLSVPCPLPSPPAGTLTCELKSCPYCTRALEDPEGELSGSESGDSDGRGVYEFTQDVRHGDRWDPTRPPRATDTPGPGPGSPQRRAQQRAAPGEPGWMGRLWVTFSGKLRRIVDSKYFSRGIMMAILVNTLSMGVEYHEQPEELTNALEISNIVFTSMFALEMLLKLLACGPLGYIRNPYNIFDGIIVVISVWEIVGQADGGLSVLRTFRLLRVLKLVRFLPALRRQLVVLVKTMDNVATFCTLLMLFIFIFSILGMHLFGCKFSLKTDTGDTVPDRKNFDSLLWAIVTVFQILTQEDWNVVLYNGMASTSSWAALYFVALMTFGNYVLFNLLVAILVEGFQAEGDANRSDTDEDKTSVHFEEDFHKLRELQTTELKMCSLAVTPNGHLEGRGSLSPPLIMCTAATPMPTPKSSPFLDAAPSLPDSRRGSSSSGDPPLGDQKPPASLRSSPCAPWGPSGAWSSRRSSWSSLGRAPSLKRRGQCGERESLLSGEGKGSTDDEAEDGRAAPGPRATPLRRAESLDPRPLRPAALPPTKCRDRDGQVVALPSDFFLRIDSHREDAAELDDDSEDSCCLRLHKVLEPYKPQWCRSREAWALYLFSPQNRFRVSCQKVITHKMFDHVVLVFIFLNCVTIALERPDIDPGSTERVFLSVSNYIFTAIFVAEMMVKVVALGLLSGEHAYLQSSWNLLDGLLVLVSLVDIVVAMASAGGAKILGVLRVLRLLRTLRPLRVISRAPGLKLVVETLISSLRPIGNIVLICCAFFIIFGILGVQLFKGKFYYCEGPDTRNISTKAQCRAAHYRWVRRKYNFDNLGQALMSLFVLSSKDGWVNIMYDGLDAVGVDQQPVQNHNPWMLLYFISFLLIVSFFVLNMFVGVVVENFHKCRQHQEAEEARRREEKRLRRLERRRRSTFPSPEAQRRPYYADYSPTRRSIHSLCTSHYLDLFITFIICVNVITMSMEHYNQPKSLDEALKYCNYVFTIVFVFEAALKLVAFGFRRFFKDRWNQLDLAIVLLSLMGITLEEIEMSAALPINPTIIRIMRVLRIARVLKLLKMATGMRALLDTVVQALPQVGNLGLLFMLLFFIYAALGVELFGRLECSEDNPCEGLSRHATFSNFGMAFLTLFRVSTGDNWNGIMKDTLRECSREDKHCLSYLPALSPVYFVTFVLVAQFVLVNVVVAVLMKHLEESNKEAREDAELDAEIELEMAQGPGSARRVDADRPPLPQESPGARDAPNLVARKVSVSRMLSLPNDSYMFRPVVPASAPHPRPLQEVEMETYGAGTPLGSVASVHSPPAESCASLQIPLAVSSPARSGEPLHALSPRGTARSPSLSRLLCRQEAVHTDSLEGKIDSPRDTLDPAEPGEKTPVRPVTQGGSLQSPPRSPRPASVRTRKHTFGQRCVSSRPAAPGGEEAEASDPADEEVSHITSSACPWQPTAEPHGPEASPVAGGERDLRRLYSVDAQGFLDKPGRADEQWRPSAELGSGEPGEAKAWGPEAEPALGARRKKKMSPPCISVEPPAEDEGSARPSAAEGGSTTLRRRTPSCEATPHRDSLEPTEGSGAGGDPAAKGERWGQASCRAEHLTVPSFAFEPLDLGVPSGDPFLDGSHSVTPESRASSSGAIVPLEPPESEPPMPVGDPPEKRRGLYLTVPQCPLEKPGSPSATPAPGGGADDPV
CYP3A4, sequence (P08684 whole entry): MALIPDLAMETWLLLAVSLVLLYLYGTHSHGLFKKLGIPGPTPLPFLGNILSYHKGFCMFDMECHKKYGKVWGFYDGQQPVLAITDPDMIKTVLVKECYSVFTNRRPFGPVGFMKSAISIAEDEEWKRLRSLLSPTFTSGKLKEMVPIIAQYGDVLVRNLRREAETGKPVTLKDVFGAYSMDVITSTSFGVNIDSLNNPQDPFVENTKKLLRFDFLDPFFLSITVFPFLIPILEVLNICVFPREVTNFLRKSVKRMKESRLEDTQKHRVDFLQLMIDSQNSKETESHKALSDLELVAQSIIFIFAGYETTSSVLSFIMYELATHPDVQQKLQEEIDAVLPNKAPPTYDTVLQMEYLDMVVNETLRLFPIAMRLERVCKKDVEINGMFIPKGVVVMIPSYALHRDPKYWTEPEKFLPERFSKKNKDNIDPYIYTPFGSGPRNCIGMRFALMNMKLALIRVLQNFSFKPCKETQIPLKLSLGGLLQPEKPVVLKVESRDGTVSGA
CYP2C9, sequence (P11712 whole entry): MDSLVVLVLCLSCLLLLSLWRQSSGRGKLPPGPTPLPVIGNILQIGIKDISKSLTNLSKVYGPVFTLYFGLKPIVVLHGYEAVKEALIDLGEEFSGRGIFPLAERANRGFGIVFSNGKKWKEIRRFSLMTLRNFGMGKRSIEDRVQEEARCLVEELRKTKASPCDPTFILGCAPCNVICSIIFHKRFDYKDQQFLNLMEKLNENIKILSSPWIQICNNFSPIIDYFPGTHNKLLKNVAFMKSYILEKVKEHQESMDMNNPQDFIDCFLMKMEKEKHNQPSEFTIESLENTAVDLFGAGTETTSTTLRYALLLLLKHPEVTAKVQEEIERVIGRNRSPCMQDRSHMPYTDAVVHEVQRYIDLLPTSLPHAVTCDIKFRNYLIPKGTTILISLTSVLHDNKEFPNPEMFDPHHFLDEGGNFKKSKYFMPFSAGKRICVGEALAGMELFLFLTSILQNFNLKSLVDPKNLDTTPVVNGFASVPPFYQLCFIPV

| SMILES | inhibition [1] [%] | inhibition [2] [%] | IC50 [6] [µM] | activity at 0.25 h (CYP2D6) [%] | activity at 0.25 h (CYP2C9) [%] | activity at 0.25 h (CYP2C19) [%] | activity at 0.25 h (CYP3A4) [%] | Activity (Rattus norvegicus [8]) | other results |
| --- | --- | --- | --- | --- | --- | --- | --- | --- | --- |
| CC(C)Cc1cc(CNC(=O)C2C3CN(C(=O)Cc4ccccc4)CC32)nn1-c1ccccc1 (stereo not given) | 81 | 89.9 | 20.8 | 83 | 24.8 | 65.5 | 80.4 |  | IC50 [3]: 2.73 µM; IC50 [4]: 2.5 µM; inhibition [5]: 60.6%; remaining at 0.5 h [7]: 57.8% |
| CC(C)Cc1cc(CNC(=O)C2C3CN(C(=O)c4ccccc4)CC32)nn1-c1ccccc1 (stereo not given) |  |  |  | 94 | 64.6 | 60.8 | 74.6 | inactive | fold change (FC) (Rattus norvegicus [9]): 2; AUC(0-inf) [10]: 3860 ng·h/mL; AUC(0-t) [11]: 3850 ng·h/mL; clearance [12]: 43.8 mL/min/kg; MRT [13]: 18.2 min; Kp at 2 h [14]: 0.29; bioavailability [15]: 7.6%; AUC(0-inf) [16]: 294 ng·h/mL; AUC(0-t) [17]: 273 ng·h/mL; Cmax [18]: 280 ng/mL; Tmax [19]: 26 min; Kp at 2 h [20]: 0.12 |
| CC(C)Cc1cc(CNC(=O)C2C3CN(CCC(C)(C)C)CC32)nn1-c1ccccc1 (stereo not given) |  |  | 2.6 | 126 | 72.8 | 101 | 82.3 | Active | fold change (FC) (Rattus norvegicus [9]): 3 |
| CC(C)Cc1cc(CNC(=O)C2C3CN(Cc4ccccc4)CC32)nn1-c1ccccc1 (stereo not given) |  |  | 1.43 | 56.2 | 118 | 30.3 | 102 |  |  |
| CC(C)Cc1cc(CNC(=O)C2C3CN(CCc4ccc(C(F)(F)F)cc4)CC32)nn1-c1ccccc1 (stereo not given) | 60.5 | 64.6 |  |  |  |  |  |  |  |
| CC(C)Cc1cc(C(=O)NCC2C3CN(CCC(C)(C)C)CC23)nn1-c1ccccc1 (stereo not given) |  |  |  | 55.9 | 87.1 | 84.2 | 130 |  |  |
| CC(C)(C)CCN1CC2C(CNC(=O)c3cc(Cl)cc(Cl)c3)C2C1 (stereo not given) |  |  |  |  |  |  |  |  | IC50 [21]: 0.31 µM |
| NCC1(CC(=O)O)CCCCC1 |  |  |  |  |  |  |  | inactive |  |
| CN(CCCc1nc2ccccc2[nH]1)C(=O)C1C2CN(CCc3ccc(C(F)(F)F)cc3)CC21 (stereo not given) | 49.2 | 58.7 |  | 27.7 | 51.4 | 42.3 | 61.4 |  | remaining at 0.5 h [7]: 76.9% |

Reference: ChEMBL document CHEMBL4428088, “Synthesis and evaluation of 6-pyrazoylamido-3N-substituted azabicyclo[3,1,0]hexane derivatives as T-type calcium channel inhibitors for treatment of neuropathic pain” (Bioorg Med Chem, 2016)
